Assay results published in ChEMBL document CHEMBL4616669, “Bioisosteric Replacement of Arylamide-Linked Spine Residues with N-Acylhydrazones and Selenophenes as a Design Strategy to Novel Dibenzosuberone Derivatives as Type I 1/2 p38α MAP Kinase Inhibitors” (J Med Chem, 2020).
pIC50: −log10 of the molar value.

Tests used:
[1] = biological target: T1, Mitogen-activated protein kinase 14 (Homo sapiens, UniProt Q16539); assay: Inhibition of p38alpha MAPK (unknown origin) assessed as target residence time using ATF2 as substrate preincubated for 1 hr followed by jump dilution in presence of substrate and measured every 3 mins for 4 hrs by TR-FRET assay
[2] = biological target: T1, Mitogen-activated protein kinase 14; assay: Inhibition of NanoBRET kinase tracer K4 binding to full-length human C-terminal NanoLuc-tagged p38alpha MAPK expressed in HEK293T cells incubated for 2 hrs by NanoBRET NanoGlo substrate based NanoBRET assay; type: cell-based, HEK-293T
Procedure, shortened: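 Cellular reporter-displacement NanoBRET format, run in intact cells where the competing substrate ATP is present at cellular concentrations. The result is reported as an IC50.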

[3] = biological target: T1, Mitogen-activated protein kinase 14; assay: Inhibition of p38alpha MAPK in human whole blood assessed as reduction in LPS-induced TNFalpha production preincubated for 2.5 hrs followed by LPS stimulation by ELISA; type: tissue-based
[4] = biological target: T1, Mitogen-activated protein kinase 14; assay: Inhibition of recombinant human full-length N-terminal GST-tagged p38alpha MAPK expressed in baculovirus infected Sf9 insect cells using p38 peptide as substrate preincubated for 15 mins followed by substrate addition and measured after 60 mins by ADP-glo assay
[5] = Drug metabolism in human liver microsomes assessed as oxidation at 100 uM measured after 180 mins in presence of NADPH generating system by LC-MS/MS analysis; type: ADME, Microsome; conditions: 3 h
[6] = Stability of the compound in human liver microsomes at 100 uM measured after 180 mins in presence of NADPH generating system by LC-MS/MS analysis; type: ADME, Microsome; conditions: 3 h

T1 sequence (Q16539 whole entry): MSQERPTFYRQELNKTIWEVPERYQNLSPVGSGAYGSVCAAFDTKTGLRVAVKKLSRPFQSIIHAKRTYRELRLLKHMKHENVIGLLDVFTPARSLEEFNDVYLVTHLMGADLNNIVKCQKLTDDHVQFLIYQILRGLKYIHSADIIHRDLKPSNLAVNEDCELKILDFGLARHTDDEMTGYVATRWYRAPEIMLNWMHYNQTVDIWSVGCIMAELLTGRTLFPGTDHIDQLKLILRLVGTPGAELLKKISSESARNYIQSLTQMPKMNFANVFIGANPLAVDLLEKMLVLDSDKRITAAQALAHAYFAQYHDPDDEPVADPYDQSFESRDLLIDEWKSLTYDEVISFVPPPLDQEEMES

| TIME [1] [h] | pIC50 [2] | pIC50 [3] | pIC50 [4] | Drug metabolism [5] | Stability [6] | Structure (SMILES) |
| --- | --- | --- | --- | --- | --- | --- |
| 0.0244 | – | – | – | – | – | O=C1c2ccc(Nc3ccc(F)cc3F)cc2CCc2ccc(OC[C@H](O)CO)cc21 |
| 0.231 | 8.20 | 7.33 | 7.71 | Metabolite_Notdetected | Stable | O=C(NCCN1CCOCC1)c1ccc2c(c1)C(=O)c1ccc(Nc3ccc(F)c(/C=N/NC(=O)c4ccccc4)c3)cc1CC2 |
| 0.281 | 7.52 | 6.31 | 7.80 | – | – | O=C(NCCN1CCOCC1)c1ccc2c(c1)C(=O)c1ccc(Nc3ccc(F)c(/C=N/NC(=O)c4ccc[se]4)c3)cc1CC2 |
| 0.207 | – | 7.37 | 7.92 | – | – | O=C(NCCN1CCOCC1)c1ccc2c(c1)C(=O)c1ccc(Nc3ccc(F)c(NC(=O)c4cccs4)c3)cc1CC2 |
| 0.0511 | – | – | – | – | – | O=C(NCCN1CCOCC1)c1ccc2c(c1)C(=O)c1ccc(Nc3ccc(F)c(NC(=O)c4ccccc4)c3)cc1CC2 |
| 0.443 | 8.31 | 7.00 | 7.61 | Metabolite_Notdetected | – | O=C(NCCN1CCOCC1)c1ccc2c(c1)C(=O)c1ccc(Nc3ccc(F)c(NC(=O)c4ccc[se]4)c3)cc1CC2 |
| 0.372 | 7.81 | 6.56 | 7.53 | – | – | O=C(NCCN1CCOCC1)c1ccc2c(c1)C(=O)c1ccc(Nc3ccc(F)c(/C=N/NC(=O)c4cccs4)c3)cc1CC2 |
